ChEMBL document CHEMBL2176911 (J Med Chem, 2012)
Activity calls are given as the source filed them. No cut-off for these calls is given here.

Experiments:
[1] = target: Glycogen synthase kinase-3 alpha (Mus musculus, UniProt Q2NL51); experiment: Binding affinity to GSK3A in mouse brain homogenate after 3 hrs by competition affinity chromatographic analysis; assay type: tissue-based
Outline: (§1)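 Mouse brain lysate applied to a KinAffinity matrix of mixed immobilized broad-spectrum kinase inhibitors at highest loading density, with increasing concentrations of free inhibitor added. […] Separate titrations of the immobilized ligands gave BC50 values.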

HT-22 [2] = experiment: Neuroprotective activity against glutamate-induced toxicity in mouse HT22 cells at 10 to 20 uM up to 48 hrs by MTS assay; assay type: functional, cell-based
[3] = target: Glycogen synthase kinase-3 (Sus scrofa, UniProt B2LUN4+I6LNT8); experiment: Inhibition of pig GSK3alpha/beta isolated from brain using YRRAAVPPSPSLSRHSSPHQ-phosphoS-EDEEE as substrate and [gamma33P]ATP after 30 mins by scintillation counting
Outline: (§2)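 Panel of purified kinases (recombinant from several species plus native enzymes), each assayed radiometrically over a range of inhibitor concentrations; IC50 in μM calculated from the dose-response curves.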

[4] = target: Glycogen synthase kinase-3 alpha (Homo sapiens, UniProt P49840); experiment: Binding affinity to GSK3A
[5] = target: Dual specificity tyrosine-phosphorylation-regulated kinase 1A (Homo sapiens) (UniProt Q13627); experiment: Inhibition of human recombinant GST-tagged DYRK1A expressed in Escherichia coli using KKISGRLSPIMTEQ as substrate at 1 uM after 30 mins
HT-22 [6] = experiment: Binding affinity to GSK3beta1 in mouse HT22 cell lysate by Western blot analysis; assay type: cell-free
Outline: (§3)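 Bead pull-down from HT22 cell or mouse brain extracts, with ethanolamine beads lacking ligand as control. Specificity was tested by adding excess free inhibitor to the extracts before binding.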

HT-22 [7] = experiment: Binding affinity to GSK3beta2 in mouse HT22 cell lysate by Western blot analysis; assay type: cell-free; outline: as §3
[8] = target: 1-phosphatidylinositol 3-phosphate 5-kinase (Mus musculus) (UniProt Q9Z1T6); experiment: Binding affinity to phosphatidylinositol-3-phosphate 5-kinase type 3 in mouse brain homogenate by Western blot analysis; assay type: tissue-based; outline: as §3
[9] = target: Homeodomain-interacting protein kinase 2 (Homo sapiens) (UniProt Q9H2X6); experiment: Inhibition of human recombinant GST-tagged HIPK2 expressed in Escherichia coli at 1 uM after 30 mins
[10] = target: Glycogen synthase kinase-3 alpha (Mus musculus) (UniProt Q2NL51); experiment: Binding affinity to GSK3alpha in mouse brain homogenate by Western blot analysis; assay type: tissue-based; outline: as §3
[11] = target: STE20-like serine/threonine-protein kinase (Mus musculus, UniProt O54988); experiment: Binding affinity to SLK1 in mouse brain homogenate after 3 hrs by competition affinity chromatographic analysis; assay type: tissue-based; outline: as §1
[12] = target: Interleukin-1 receptor-associated kinase 1 (Homo sapiens, UniProt P51617); experiment: Binding affinity to IRAK1
[13] = target: Dual specificity protein kinase CLK4 (Homo sapiens, UniProt Q9HAZ1); experiment: Binding affinity to CLK4
[14] = target: Casein kinase II subunit alpha' (Mus musculus) (UniProt O54833); experiment: Binding affinity to CK2 alpha' subunit in mouse HT22 cell lysate by Western blot analysis; assay type: cell-free; conditions: HT-22; outline: as §3
[15] = target: Dual specificity protein kinase CLK1 (Mus musculus, UniProt P22518); experiment: Inhibition of mouse recombinant GST-tagged CLK1 expressed in Escherichia coli using GRSRSRSRSRSR as substrate and [gamma33P]ATP after 30 mins by scintillation counting; outline: as §2
[16] = target: Serine/threonine-protein kinase pim-3 (Homo sapiens) (UniProt Q86V86); experiment: Inhibition of human recombinant His6-tagged PIM3 expressed in Sf21 cells using RSRHSSYPAGT as substrate at 1 uM after 30 mins
[17] = Inhibition of Plasmodium falciparum recombinant GSK3 expressed in Escherichia coli using YRRAAVPPSPSLSRHSSPHQ-phosphoS-EDEEE as substrate and [gamma33P]ATP after 30 mins by scintillation counting; outline: as §2
[18] = target: Casein kinase II subunit alpha' (Mus musculus, UniProt O54833); experiment: Binding affinity to CSNK2A2 in mouse brain homogenate after 3 hrs by competition affinity chromatographic analysis; assay type: tissue-based; outline: as §1
[19] = target: Casein kinase II subunit beta (Mus musculus, UniProt P67871); experiment: Binding affinity to […] in mouse brain homogenate after 3 hrs by competition affinity chromatographic analysis; assay type: tissue-based; outline: as §1
[20] = target: Dual specificity tyrosine-phosphorylation-regulated kinase 1A (Mus musculus) (UniProt Q61214); experiment: Binding affinity to DYRK1A in mouse HT22 cell lysate by Western blot analysis; assay type: cell-free; conditions: HT-22; outline: as §3
[21] = target: Casein kinase II subunit beta (Mus musculus) (UniProt P67871); experiment: Binding affinity to CK2 beta subunit in mouse HT22 cell lysate by Western blot analysis; assay type: cell-free; conditions: HT-22; outline: as §3
[22] = target: Dual specificity tyrosine-phosphorylation-regulated kinase 1A (Rattus norvegicus, UniProt Q63470); experiment: Inhibition of rat DYRK1A isolated from brain using KKISGRLSPIMTEQ as substrate and [gamma33P]ATP after 30 mins by scintillation counting
[23] = target: Protein VAC14 homolog (Mus musculus) (UniProt Q80WQ2); experiment: Binding affinity to VAC14 in mouse brain homogenate by Western blot analysis; assay type: tissue-based; outline: as §3
[24] = Inhibition of Leishmania major recombinant CK1 expressed in Escherichia coli using RRKHAAIGpSAYSITA as substrate and [gamma33P]ATP after 30 mins by scintillation counting; outline: as §2
[25] = target: 1-phosphatidylinositol 3-phosphate 5-kinase (Mus musculus, UniProt Q9Z1T6); experiment: Binding affinity to phosphatidylinositol-3-phosphate 5-kinase type 3 in mouse brain homogenate after 3 hrs by competition affinity chromatographic analysis; assay type: tissue-based; outline: as §1
HT-22 [26] = experiment: Downregulation of DYRK1A expression in mouse HT22 cells after 4 hrs by Western blot analysis; assay type: functional, cell-based
[27] = target: Dual specificity tyrosine-phosphorylation-regulated kinase 1A (Rattus norvegicus) (UniProt Q63470); experiment: Inhibition of DYRK1A in CD Sprague-Dawley rat brain assessed as inhibition of human APP-induced neurodegeneration after 3 hrs by fluorescence microscopic analysis
HT-22 [28] = experiment: Inhibition of GSK3 isolated from mouse HT22 cells; assay type: cell-free
[29] = target: Cyclin-dependent kinase 2/cyclin A (Homo sapiens, UniProt P24941); experiment: Inhibition of CDK2/cyclin A using [gamma33P]ATP after 30 mins by scintillation counting; assay type: protein-complex assay; outline: as §2
Mus musculus = species on record: Mus musculus; experiment: Binding affinity to GSK3beta2 in mouse brain homogenate by Western blot analysis; assay type: tissue-based; outline: as §3
[30] = target: Serine/threonine-protein kinase TAO1 (Homo sapiens, UniProt Q7L7X3); experiment: Binding affinity to TAOK1

O=C1NC(Nc2ccccc2)=N/C1=C\c1ccc2c(c1)OCO2
Kd(free) [1]: 3274 nM | Activity (HT-22 [2]): Active | IC50 [3]: 410 nM | Kd [4]: 550 nM | inhibition [5]: Active | Activity (HT-22 [6]): Active | Activity (HT-22 [7]): Active | Activity [8]: Active | inhibition [9]: Active | Activity [10]: Active | Kd(free) [11]: 21 nM | Kd [12]: 930 nM | Kd [13]: 70 nM | Activity [14]: Active | IC50 [15]: 71 nM | inhibition [16]: Active | IC50 [17]: > 10000 nM | Kd(free) [18]: 574 nM | Kd(free) [19]: 382 nM | Activity [20]: Active | Activity [21]: Active | IC50 [22]: 10 nM | Activity [23]: Active | IC50 [24]: ≥ 10000 nM | Kd(free) [25]: 6010 nM | Activity (HT-22 [26]): inactive | inhibition [27]: Dose-dependent effect | inhibition (HT-22 [28]): inactive | IC50 [29]: > 30000 nM | Activity (Mus musculus): Active | Kd [30]: 1700 nM
